Screening data deposited in PubChem by several laboratories.
Hep lipid drop: hepatic lipid droplet formation modulation; AML12 mouse hepatocytes, oleate lipid droplets, BODIPY imaging; inhibition, % at 6.5 µM; 240,000 compounds, 0.4% hits;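 active = lipid droplet intensity inhibited by at least 50%, with more than 500 cells counted; inconclusive = wells with under 300 cells, treated as cytotoxic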
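Assay system: AML12 mouse liver cells | Compound dosing: One dose, 6.5 µM compound | Read-out basis: Droplet intensity reduction, % inhibition | Measured by: Fluorescence imaging, 20x objective, two fields per well | Schedule: Overnight treatment with compound plus oleate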
AHR act: activators of human aryl hydrocarbon receptor. P35869. AHR-responsive luciferase reporter cells, luminescence. activation, % at 5 µM. 320,000 compounds, 2.5% hits. AID 2796; in the data active = activation above about 47%
Target sequence (P35869 whole entry, looked up): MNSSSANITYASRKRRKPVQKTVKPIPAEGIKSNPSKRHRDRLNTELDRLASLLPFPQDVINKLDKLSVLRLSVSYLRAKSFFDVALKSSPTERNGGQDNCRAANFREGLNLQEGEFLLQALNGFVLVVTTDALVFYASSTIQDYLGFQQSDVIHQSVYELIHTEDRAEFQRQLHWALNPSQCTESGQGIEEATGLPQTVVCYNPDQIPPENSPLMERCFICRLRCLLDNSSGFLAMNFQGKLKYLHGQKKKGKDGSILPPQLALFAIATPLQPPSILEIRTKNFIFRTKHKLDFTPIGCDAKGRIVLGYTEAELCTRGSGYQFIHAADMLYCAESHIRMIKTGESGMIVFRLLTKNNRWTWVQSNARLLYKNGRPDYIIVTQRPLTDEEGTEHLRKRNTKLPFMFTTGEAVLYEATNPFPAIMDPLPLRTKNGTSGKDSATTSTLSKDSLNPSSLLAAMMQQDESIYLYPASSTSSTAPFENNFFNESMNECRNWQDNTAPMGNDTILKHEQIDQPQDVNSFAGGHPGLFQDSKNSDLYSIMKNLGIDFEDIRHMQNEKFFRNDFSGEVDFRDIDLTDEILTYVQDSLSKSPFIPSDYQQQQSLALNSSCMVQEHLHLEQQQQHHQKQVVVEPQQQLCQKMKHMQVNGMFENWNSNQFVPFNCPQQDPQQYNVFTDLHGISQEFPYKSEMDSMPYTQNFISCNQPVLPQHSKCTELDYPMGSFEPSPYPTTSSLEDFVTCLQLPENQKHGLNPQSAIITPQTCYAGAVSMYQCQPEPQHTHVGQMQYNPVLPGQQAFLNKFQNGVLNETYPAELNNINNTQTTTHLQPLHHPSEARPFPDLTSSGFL
SR-BI HDL uptake: mouse SR-BI HDL lipid transfer inhibition; ldlA[mSR-BI] CHO cells, DiI-HDL uptake fluorescence, 3 h; Q61009; inhibition, % at 12.5 µM; 320,000 compounds, 0.96% hits;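 active = mean replicate inhibition of at least 70% and a set share of replicates each scoring 70 or more; inconclusive = meets just one of the two criteria; inactive = fails both criteria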
CR mimetic SO: yeast age-related superoxide inhibition as caloric restriction mimetic. 330,000 compounds, 0.18% hits. superoxide response (% of plate mean), % at 10 µM. S. cerevisiae aged cells, superoxide DHE fluorescence; hits give low values;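 active = superoxide response under a set limit, about three screen SD below normal, cut at about 65% in these data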;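 note: yeast aged for seven days with compound at 30 °C before DHE staining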
SR-BI DiI-HDL act: activators of SR-BI mediated HDL lipid uptake. activation, % at 12.5 µM. CHO ldlA[mSR-BI] cells, DiI-HDL uptake fluorescence, 3 h; 100 = double the neutral-control signal. 320,000 compounds, 0.096% hits;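 active = mean replicate activation of at least 60% and every replicate at or above 60%; inconclusive = mean or all-replicate condition met, but not both; inactive = mean below 60% and not all replicates reaching 60%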
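system = CHO ldlA[mSR-BI] cells, LDL receptor-null, SR-BI overexpressing | medium = Ham's F12 with 0.5% BSA, HEPES 25 mM, pH 7.4 | probe or stimulus = DiI-HDL 10 µg/mL | compound dosing = single-point compound dose | incubation = compound exposure 3 h, 37 °C | technique = DiI fluorescence, bottom read | read-out = cell-associated DiI fluorescence as measure of HDL uptake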
SMARCA2 activ: increases SMARCA2 function in MMTV reporter cells | MG213 cells, MMTV-luciferase reporter, dexamethasone, overnight | activation, % at 9.1 µM | 370,000 compounds, 1% hits; in the data active = activation above about 7.8%
AHR act confirm: confirmation of human aryl hydrocarbon receptor activators. AID 2845. activation, % at 9 µM. human cells, AHR-responsive luciferase reporter, luminescence. 2,300 compounds, 87% hits. shares compounds with AHR act; in the data active = activation above about 49%;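 note: HepG2 hepatoma cells carrying a DRE-driven firefly luciferase reporter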
PXR act counter: PXR activation, counter-screen for AHR activators. shares compounds with AHR act. cell-based PXR reporter, luciferase luminescence. activation, % at 11.6 µM. 2,300 compounds, 88% hits; in the data active = activation above about 11%;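 note: human hepatoma DPX-2 cells expressing full-length human PXR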
DiI quench: counter-screen for SR-BI lipid transfer inhibitors: DiI fluorescence quenchers | cell-free DiI-HDL fluorescence quenching, 30 min | 470 compounds, 20% hits | shares compounds with SR-BI HDL uptake | AC50, µM (top dose mostly 35 µM);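 active = quenching, a falling signal, with AC50 below a set limit tied to the top valid dose, actives reach about 32 µM in these data; inconclusive = no clear call, values can overlap the other calls; inactive = rising signal, and the rest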
SMARCA2 act conf: SMARCA2 activation, confirmation screen; shares compounds with SMARCA2 activ; MG213 cells, MMTV-luciferase with dexamethasone, luminescence, overnight; MG213 cells expressing E1A, Rb sequestered; DMSO wells 0%, reference activator 100%; activation, % at 9.1 µM; 3,500 compounds, 30% hits; AID 652260;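 active = activation above its plate's cutoff, the mean activation of tested wells plus 3 SD, cut at about 7.9% in these data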
GAL4-VP16 Luc: GAL4-VP16 reporter activation counter-screen | shares compounds with SMARCA2 activ | HEK293 GAL4-VP16 pG5luc reporter, luciferase luminescence; scaled: DMSO wells 0%, SAHA wells 100% | activation, % at 9.1 µM | 3,500 compounds, 41% hits | AID 686939;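 active = activation above the solvent-only control well mean plus 3 SD, averaged across control plates, cut at about 5.2% in these data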
Numbers stand for hits; n = inactive; u = inconclusive; x = not tested or not shown. This is a sample that favours compounds with a hit; in the whole collection about 4.3% have one here.

SMILES	Hep lipid drop	AHR act	SR-BI HDL uptake	CR mimetic SO	SR-BI DiI-HDL act	SMARCA2 activ	AHR act confirm	SMARCA2 act conf	GAL4-VP16 Luc	others
C[C@@H]1ON(C)[C@H]2C[C@H]3c4[nH]c5c(-c6ccc(C(F)(F)F)cc6)cccc5c4CCN3C(=O)[C@@H]12	x	x	x	x	x	n	x	x	x
CN1OC[C@@H]2CN[C@H](c3ccc(N4CCCCC4)cc3)C[C@@H]21	x	x	x	x	x	n	x	x	x
CCC1CCCCN1C(=O)CSc1nnc(-c2ccco2)o1 (stereo unspecified)	n	n	76	n	n	n	x	x	x	DiI quench=n
C=CCOC(=O)N[C@H](c1ccc(-c2ccccc2)cc1)[C@H](C)/C=C/CC(=O)OC	x	x	x	x	x	n	x	x	x
CC(=O)Oc1ccc(C(=O)Nc2cc(NC(=O)c3ccc(OC(C)=O)cc3)cc(C(=O)NC(C)(C)C)c2)cc1	n	n	n	n	n	n	x	x	x	DiI quench=n
O=C(Nc1ccc2c(c1)OCO2)C(=O)c1c[nH]c2ccccc12	n	84	n	n	n	9.2	70	n	7.7	PXR act counter=38
COc1ccc(OCCSc2nnc(-c3cccnc3)n2N)cc1	n	n	106	n	n	n	x	x	x	DiI quench=n
O=C(NCCc1ccccc1)C1CCN(C(=O)c2sccc2-n2cccc2)CC1	n	n	81	n	n	n	x	x	x	DiI quench=n
Cc1nc2cc(-c3ccc(Cl)cc3)nn2c(NCCN(C)C)c1C	n	114	n	n	n	9.9	102	19	7.9	PXR act counter=15
COc1ccccc1-c1nnc(-c2ccc(C)cc2)o1	x	81	n	n	n	13	123	n	7.1	PXR act counter=39
Cc1ccccc1C(=O)NC1CCCCN(Cc2cccc(F)c2)C1=O (stereo unspecified)	x	x	x	x	x	n	x	x	x
CC1(c2nnnn2-c2ccc(F)cc2)CCCC(=O)N1CCc1c[nH]c2ccccc12 (stereo unspecified)	x	x	x	x	x	n	x	x	x
O=C(O)c1cc(N2C(=O)C=CC2=O)cc(N2C(=O)C=CC2=O)c1	x	x	n	x	n	n	x	x	x	DiI quench=n
COc1ccc(NC(=O)c2ccc(C)cc2)c(OC)c1	n	120	n	n	n	14	96	n	6.8
Cn1c2ccccc2c(=O)c2ccc(NCCc3cccs3)cc21	x	111	n	n	n	9.0	n	9.4	14	PXR act counter=113
Cc1c(C(=O)OCC2CCCO2)[nH]c2c1C(=O)CC(c1ccco1)C2 (stereo unspecified)	x	n	n	n	n	x	x	x	x	DiI quench=n
COc1ccccc1C(=O)N1c2ccccc2Sc2ccccc21	n	n	n	n	n	n	x	x	x
Cc1cc(C)cc(N(CCC#N)C(=O)COC(=O)CCc2c[nH]c3ccccc23)c1	x	n	u	n	n	n	x	x	x	DiI quench=n
CCN1C(=O)N[C@H]2C[C@@H](c3ccccc3)[C@@H](C)[C@@H](C(=O)N3CCCC3)C[C@H]21	x	x	x	x	x	n	x	x	x
COc1ccccc1Nc1nc(-c2c(C)[nH]c3ccccc23)cs1	n	n	72	n	n	n	x	x	x	DiI quench=5.6µM
C#CCn1c2ccccc2c2nc3ccccc3nc21	x	88	n	n	n	9.3	191	n	n	PXR act counter=49
COc1cc(OC)cc(C(=O)N[C@H](C(=O)Nc2nc(-c3cc(OC)ccc3OC)cs2)C(C)C)c1	n	n	u	n	n	n	x	x	x	DiI quench=n
O=C1C2CCCN2C(=O)N1CCCN1CCN(c2ccc([N+](=O)[O-])cc2)CC1 (stereo unspecified)	n	n	94	n	n	n	x	x	x	DiI quench=n
CCc1cc(=O)oc2c3c(cc(OCC(=O)NCc4ccco4)c12)OC(C)(C)CC3	n	n	u	n	n	x	x	x	x	DiI quench=n
Cc1cc(=O)oc2cc(OCCc3ccccc3)ccc12	x	81	n	n	n	8.6	140	8.7	21	PXR act counter=21
